Published values collected from several papers.
pIC50: −log10 of the molar value. Converted amounts (≈) assume the structure as drawn.

SMILES | target or system | assay | system | conditions | quantity | result
COc1ccc(C(=O)c2c[nH]c3ncc(-c4ccc(N5CCNCC5)nc4)cc23)cc1 | A549 | cell growth or viability, MTT | – | 10 µM, 48 h | viability | 110%
Cc1ccc(CN2C(=O)/C(=N\NC(=O)c3cc4ccccc4[nH]3)c3ccccc32)cc1 | A549 | cell growth or viability | – | 30 µM | inhibition | 91.9%
COc1cc(Nc2nc(C#N)cc3c(-c4ccccc4)n[nH]c23)cc(OC)c1OC | PC-3 | cell growth or viability, MTS | – | 48 h | pIC50 | 5.37
Cc1c(C)c2c(c(C)c1O)CCC(C)(C(=O)O)O2 (stereo not shown) | – | ABTS scavenging | – | – | IC50 | 6.16 µg/mL
C[C@]12CCC(=O)C[C@@H]1CC[C@@H]1[C@@H]2CC[C@@]2(C)[C@H]1CC[C@]2(C)O | NIH3T3 | cell growth or viability, MTT | – | 24 h | pIC50 | < 4.52
Nc1ncnc2c([C@@H]3N[C@H](CO)[C@@H](O)[C@H]3O)c[nH]c12 | unidentified influenza virus | viral replication, inhibitor | MDCK | 0.1 µM | inhibition | 0%
O=C(N/N=C1\C(=O)N(Cc2ccccc2)c2ccc(Cl)cc21)c1cc2ccccc2[nH]1 | A549 | cell growth or viability | – | – | pIC50 | 6.12
CC(C)=CCC/C(C)=C/COc1cc(O)cc(O)c1C(=O)c1ccccc1 | – | ABTS scavenging, absorbance | – | 5 min | pIC50 | 3.42
COC(=O)C(Cc1ccccc1)n1c(C)nc2c(N)nc(N)nc21 (stereo not shown) | unidentified influenza virus | viral replication | A549, H1N1 PR8 | 24 h | pIC50 | 7.41
O=C(NCCCCCCNc1c2c(nc3ccccc13)CCCC2)c1ccccc1O | – | ABTS scavenging | – | 1 h | pIC50 | 4.67
CC(C)(C)OC(=O)N1CCN(c2ccc(-c3cnc4[nH]cc(C(=O)c5ccc(F)cc5)c4c3)cc2)CC1 | A549 | cell growth or viability, MTT | – | 10 µM, 48 h | viability | 91.5%
O=c1c(O[C@@H]2O[C@H](CO)[C@H](O)[C@H](O)[C@H]2O)c(-c2ccc(O)c(O)c2)oc2cc(O)cc(O)c12 | – | ABTS scavenging, absorbance | – | 5 min | pIC50 | 5.18
Cc1nc2c(N)nc(=O)[nH]c2n1C(Cc1ccccc1)C(=O)O (stereo not shown) | unidentified influenza virus | viral replication | A549, H1N1 PR8 | 24 h | pIC50 | 6.28
C[C@]1(COc2ccc(N3CCC(Oc4ccc(OC(F)(F)F)cc4)CC3)cc2)Cn2cc([N+](=O)[O-])nc2O1 | Leishmania donovani | parasite growth | – | promastigote | pIC50 | 6.60
Cc1c(C)c2c(c(C)c1O)CCC(C)(C(=O)O)O2 (stereo not shown) | – | ABTS scavenging | – | 1 h | pIC50 | 4.70
C[C@@H]1[C@H](O)[C@@H](C)/C=C/C=C/C=C/C=C/C=C/C=C/C=C/[C@H](O[C@@H]2O[C@H](C)[C@@H](O)[C@H](N)[C@@H]2O)C[C@@H]2O[C@](O)(C[C@@H](O)C[C@@H](O)[C@H](O)CC[C@@H](O)C[C@@H](O)CC(=O)O[C@H]1C)C[C@H](O)[C@H]2C(=O)O | Leishmania donovani | parasite growth | – | amastigote | IC50 | 0.21 µg/mL
CCOC(=O)c1c(CSc2ccccc2)n(C)c2cc(Br)c(O)c(CN(C)C)c12.Cl.O | Punta Toro virus | cytopathic effect | – | – | MIC50 | > 100 µg/mL
COc1ccc2c(c1)/C(=N/NC(=O)c1cc3ccccc3[nH]1)C(=O)N2Cc1ccccc1 | A549 | cell growth or viability | – | 30 µM | inhibition | 97.4%
COC(=O)C(Cc1ccccc1)n1c(C)nc2c(N)nc(=O)[nH]c21 (stereo not shown) | unidentified influenza virus | viral replication | A549, H1N1 PR8 | 24 h | pIC50 | 6.47
Oc1c(Cl)cc(Cl)cc1Sc1cc(Cl)cc(Cl)c1O | Betapolyomavirus hominis | viral replication, inhibitor, qPCR | Vero | 30 µM, 5 days | inhibition | ~70%
N=C(N)c1ccc(OCCCCCOc2ccc(C(=N)N)cc2)cc1 | Leishmania donovani | parasite growth | – | amastigote | IC90 | 9 µg/mL (≈ 26.4 µM)
O=C(c1ccc(F)cc1)c1c[nH]c2ncc(-c3ccc(N4CCOCC4)nc3)cc12 | A549 | cell growth or viability, MTT | – | 10 µM, 48 h | viability | 77.1%
Cc1nc2c(N)nc(=O)[nH]c2n1C(Cc1c[nH]c2ccccc12)C(=O)O (stereo not shown) | unidentified influenza virus | viral replication | A549, H1N1 PR8 | 24 h | pIC50 | 6.29
CC(C)(C)OC(=O)N1CCN(c2ccc(-c3cnc4[nH]cc(C(=O)c5cccc(F)c5)c4c3)cn2)CC1 | A549 | cell growth or viability, MTT | – | 10 µM, 48 h | viability | 93.7%
Cc1nc2c(N)nc(=O)[nH]c2n1CC(=O)O | unidentified influenza virus | viral replication | A549, H1N1 PR8 | 24 h | pIC50 | 7.41
